# Assay results pooled from the literature.
# Protocols differ between the studies behind these lines.
Compound,tested on,assay,system,conditions,measurement,value
CC(C)(C#Cc1ccc(-c2ccc(Cl)c3c(NS(C)(=O)=O)nn(CC(F)(F)F)c23)c([C@@H](CC2CCCC2)NC(=O)Cn2nc(C(F)(F)F)c3c2C(F)(F)[C@H]2C[C@@H]32)n1)S(C)(=O)=O,Human immunodeficiency virus 1,"viral replication, inhibitor",,,EC50,0.0123 µM
C=CCCCNc1c2c([nH]c(=O)c1C(=O)OCC)CCC2,Human immunodeficiency virus 1,"viral replication, inhibitor",IIIB,72 h,EC50,45.4 µM
CC(=O)ON=C1C=CC(=C(C#N)c2ccccc2)C=C1,HDF-1,"cell growth or viability, MTT",,48 h,IC50,24.9 µg/mL
CCCNc1c2c([nH]c(=O)c1C(=O)OCC)CCC2,Human immunodeficiency virus 1,"viral replication, inhibitor",IIIB,72 h,EC50,30.6 µM
CC(C)(C#Cc1ccc(-c2ccc(Cl)c3c(NS(C)(=O)=O)nn(CC(F)(F)F)c23)c([C@@H](CC2CC2)NC(=O)Cn2nc(C(F)(F)F)c3c2C(F)(F)[C@@H]2C[C@H]32)n1)S(C)(=O)=O,Human immunodeficiency virus 1,"viral replication, inhibitor",,,EC50,0.0038 µM
[NH2][Pt]([NH2])([Cl])[Cl],HCC4006,"cell growth or viability, MTT",,48 h,IC50,182 µM
CCOC(=O)c1c(NCCO)c2c([nH]c1=O)CCC2,Human immunodeficiency virus 1,"viral replication, inhibitor",IIIB,72 h,EC50,> 100 µM
Cc1cc(/C=C/C#N)cc(C)c1Nc1ccnc(Nc2ccc(C#N)cc2)n1,Human immunodeficiency virus 1,"viral replication, inhibitor","TZM-bl, IIIB",48 h,EC50,0.00089 µM
CC(C)(C#Cc1ccc(-c2ccc(Cl)c3c(NS(C)(=O)=O)nn(CC(F)(F)F)c23)c([C@H](Cc2cc(F)cc(F)c2)NC(=O)Cn2nc(C(F)(F)F)c3c2C(F)(F)[C@@H]2C[C@H]32)n1)S(C)(=O)=O,Human immunodeficiency virus 1,"viral replication, inhibitor",,,EC50,0.00019 µM
Cc1nc(Nc2ncc(C(=O)Nc3c(C)cccc3Cl)s2)cc(N2CC[C@H](O)C2)n1,SU-DHL-5,"cell growth or viability, ATP luminescence",,"10 µM, 72 h",inhibition,98%
CO[C@H]1/C=C/O[C@@]2(C)Oc3c(C)c(O)c4c(O)c(c(/C=N/N5CCN(C)CC5)c(O)c4c3C2=O)NC(=O)/C(C)=C\C=C\[C@H](C)[C@H](O)[C@@H](C)[C@@H](O)[C@@H](C)[C@H](OC(C)=O)[C@@H]1C,Mycobacterium marinum,microbial growth,,,MIC90,10 µM
O=c1[nH]ncc(NN=Cc2cn(-c3ccccc3)nc2-c2ccccc2)c1Cl,CCRF-CEM,cell growth or viability,,48 h,CC50,4.78 µM
O=[N+]([O-])c1cn2c(n1)OC[C@@H](OCc1ccc(OC(F)(F)F)cc1)C2,Mycobacterium marinum,microbial growth,,,MIC90,50 µM
CCOC(=O)c1c(NCCCCN)c2c([nH]c1=O)CCC2,Human immunodeficiency virus 1,"viral replication, inhibitor",IIIB,72 h,EC50,> 100 µM
